Shown is part of a subset that was picked to be rich in hits.
GAA850 FXN act: increases GAA850 frataxin promoter reporter activity; 360,000 compounds, 0.56% hits; HEK293 lucGAA850 FXN promoter luciferase reporter, 24 h; percent of 10 µM SAHA response; activation, % at 6 µM;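 active = activation above the average of all compounds screened plus 3 SD, cutoff fixed separately per campaign, cut at about 7.5% in these data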;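 also: 0% = DMSO wells and 100% = 10 µM SAHA wells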
CHOP UPR activ: apoptotic UPR (CHOP) activation; 330,000 compounds, 0.34% hits; activation, % at 10 µM; CHO-CHOP luciferase reporter, luminescence; percent of tunicamycin response over DMSO baseline; AID 449763;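 active = at 10 µM dose, activation of 40% or more, normalized to positive control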;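 also: 100% = tunicamycin at 10 µg/mL and 0% = DMSO alone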
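Evaluation: % reporter activation, DMSO baseline versus tunicamycin full activation; System: CHO-CHOP luciferase reporter cell line; Input: 500 cells/well; Incubation: 6 h compound treatment, 37 °C; Measured by: Steady-Glo luciferase luminescence; Dosing: one dose, 10 µM in 0.5% DMSO; Buffer or medium: F12 medium, 10% FBS; Benchmarks: positive tunicamycin 10 µg/mL, negative DMSO alone.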
XBP1 UPR activ: adaptive UPR (XBP1) activation. CHO-XBP1 luciferase reporter, IRE1-XBP1 UPR activation, luminescence; percent of tunicamycin response, DMSO as zero. activation, % at 20 µM. 330,000 compounds, 0.33% hits. AID 463104;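 active = versus positive control, 20 µM dose yields 30% or more activation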;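 also: 100% = tunicamycin at 10 µg/mL and 0% = DMSO only wells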
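incubation = overnight seeding at 37 °C, 6 h compound treatment at 37 °C | assay system = CHO-XBP1 cells stably carrying IRE1-XBP1-driven luciferase reporter | input = 1000 cells per well | detection = luciferase luminescence | dosing = single point, 20 µM final compound, 1% DMSO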
CHOP inhibitor: CHOP inhibition in unfolded protein response; CHO-K1 CHOP-promoter luciferase, tunicamycin-induced, 15-18 h; AID 2732; 220,000 compounds, 3.8% hits; inhibition, % at 10 µM;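 active = compounds that reduced the stress-induced luciferase reporter signal by more than about 70% of percent inhibition, limit read from the data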;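 also: 0% = tunicamycin plus vehicle and 100% = wells without tunicamycin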
UPR XBP1 confirm: adaptive UPR (XBP1) activation, confirmed; CHO-XBP1 IRE1-XBP1 luciferase reporter, luminescence; activation, % at 20 µM; 1,000 compounds, 63% hits; shares compounds with XBP1 UPR activ;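 active = reporter signal at least 30% of the positive control's activation in two or more of four replicate wells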;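 also: plate controls were DMSO negative control for no effect and tunicamycin 10 µg/mL positive control for full effect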
* marks the source's active call; other numbers are inactive results; . = no result given.

SMILES	GAA850 FXN act	CHOP UPR activ	XBP1 UPR activ	CHOP inhibitor	UPR XBP1 confirm
CC(C)N1CCC(C)(C(=O)Nc2ccccc2Oc2ccccc2)C1 (configuration not stated)	0	.	.	.	.
Cc1ccc(NC(=O)CCN2C(=O)NC3(CCCC3)C2=O)c(C)c1	-1	-1	0	.	.
Cn1ncc(N=Cc2c(O)ccc3ccccc23)c1C(=O)Nc1cccc(Cl)c1	1	17	99*	76*	80*
COc1ccc(/C=N/NC(=O)c2cccc([N+](=O)[O-])c2)c2ccccc12	7	2	77*	.	34*
O=C(Nc1ccc2c(c1)OCO2)c1cc(C2CCCCN2S(=O)(=O)c2cccs2)on1 (configuration not stated)	1	.	.	.	.
C[C@H]1CN(c2ccccc2)C(=O)[C@@H]1CC(=O)Nc1ccccc1	2	.	.	.	.
Cc1ccc(-n2nc3c(N4CCC(C(=O)NCCc5cccs5)CC4)nnc(C)c3c2C)cc1	0	5	31*	.	45*
CCc1nc2c(OCc3c(C)noc3C)cccn2c1N(C=O)Cc1ccccc1	-1	.	.	.	.
Cc1ccsc1/C=N/N1CCN(c2ccccn2)CC1	3	3	0	-8	.
Nc1nc(Nc2cccc(F)c2)nc2ccccc12	2	19	40*	21	42*
CCn1c2ccccc2c2cc(Nc3cc(C)nc4ncnn34)ccc21	-2	-1	36*	.	23
O=C(C1COc2ccccc2O1)N1CCCC1 (configuration not stated)	-5	2	0	1	.
Cn1c(-c2ccccc2)c(/C=N/NC(=O)c2ccc(O)cc2)c2ccccc21	3	11	35*	52	63*
CCCNC(=O)C1(C)CCCN(CCC(=O)c2ccccc2)C1 (configuration not stated)	0	.	.	.	.
Cc1cccc(C)c1Cn1c(C)c(C(=O)NCCC#N)sc1=O	2	.	.	.	.
O=c1[nH]c2cc([N+](=O)[O-])ccc2c2cc(Br)ccc12	6	.	.	.	.
O=C(Oc1ccc2c(c1)OCC2=O)c1ccccc1	2	7	37*	24	24
C[C@]12CCC3C(CC[C@H]4CCCC[C@]34C)C1CC[C@@]2(O)CNCCO (some centres not stated)	1	4	33*	.	2
CC(=O)Oc1ccc(-c2ccc(C(=O)OCC(=O)N(C)CC(=O)Nc3ccccc3Cl)cc2)cc1	2	7	123*	.	137*
COc1ccc2oc(-c3ccc(NC(=O)c4ccc(N5CCOCC5)c([N+](=O)[O-])c4)cc3)nc2c1	0	3	64*	2	23
COc1ccc(C(=O)NC(=S)Nc2cc3oc4ccccc4c3cc2OC)cc1	-1	27	34*	78*	11
COc1ccc2cc1Oc1ccc(cc1)C[C@H]1c3c(cc(OC)c4c3Oc3c(ccc5c3[C@H](C2)N(C)CC5)O4)CCN1C	3	19	68*	.	52*
COc1ccc(CNC(=O)COC(=O)c2c(NC(C)=O)sc(C)c2C)cc1OC	-2	.	.	.	.
COc1cccc(-c2nc(CS(=O)(=O)CC(=O)Nc3cc(F)ccc3F)c(C)o2)c1	1	0	-1	.	.
CC1CCCC(C)N1C(=O)CN1C(=O)NC2(CCCCCC2)C1=O (configuration not stated)	-1	.	.	.	.
SMILES	GAA850 FXN act	CHOP UPR activ	XBP1 UPR activ	CHOP inhibitor	UPR XBP1 confirm
COc1ccc(N(CC(=O)Nc2c(C)n(C)n(-c3ccccc3)c2=O)S(=O)(=O)c2ccc(C)cc2)cc1	3	-1	0	20	.
Cc1noc(C)c1S(=O)(=O)N(C)C[C@H]1OCCCC[C@H](C)Oc2ccc(NC(=O)CCCN(C)C)cc2C(=O)N([C@H](C)CO)C[C@@H]1C	-1	.	.	.	.
Cc1ccc([N+](=O)[O-])cc1S(=O)(=O)Nc1cccc(S(=O)(=O)Nc2ccccc2C(=O)O)c1	0	2	-1	.	.
N/C(=N\c1nc(CSc2ccccn2)cc(=O)[nH]1)Nc1ccc(Cl)cc1Cl	3	-3	32*	18	32*
CC(=O)c1ccc(N=Nc2ccc(C)cc2)cc1	0	-2	-7	57	.
CC1(C)CC[C@@]23CC[C@]4(C)[C@@](OC2=O)(C3C1)[C@H]1O[C@H]1C1[C@@]2(C)CC[C@H](O)C(C)(C)C2CC[C@]14C (some centres not stated)	.	0	50*	.	46*
CCC(=O)Nc1cccc(C(=O)/C=C/c2ccc(F)cc2)c1	3	9	35*	-185	53*
CCC(=O)NCCn1c(C)cc2ccccc21	1	0	-2	-3	.
COc1ccc(CCNc2oc(COc3ccccc3)nc2C#N)cc1	3	-1	0	35	.
Cn1nccc1-c1ccc(C(=O)NCc2ccco2)c2occc12	1	.	.	.	.
O=C(Nc1ccc(SC(F)F)cc1)c1cc(-c2ccncc2)nc2ccccc12	-1	8	64*	.	48*
CN1Cc2c(N3CCOCC3)nc3sc(C(=O)c4ccc(Br)cc4)c(N)c3c2CC1(C)C	3	8	38*	-10	63*
COc1ccc2[nH]c3nc(SCc4nnc(-c5ccc(C)cc5)o4)nnc3c2c1	-2	7	71*	20	190*
COC(=O)c1sc(NC(=O)c2cnccn2)c(C(=O)OC)c1C	.	28	41*	.	1
C=CCOc1ccc(/C=N/N2C(=O)C(CC(=O)Nc3ccc(F)cc3F)SC2=NC)cc1 (configuration not stated)	4	2	51*	70*	81*
CCn1c(/C=C/c2ccc(O)c(O)c2)nc2ccccc2c1=O	7	37	37*	.	21
COc1cc(OC)c2c(-c3cccc(-c4ccc(CO)cc4)c3)cc(=O)oc2c1	-3	0	34*	.	30*
Cc1ccc(F)c(S(=O)(=O)NC(=O)C2(C)CCN2C(=O)c2ccc(C(F)(F)F)nc2C)c1 (configuration not stated)	0	.	.	.	.
COc1ccc(NC(=O)c2cc(-c3cc(F)ccc3OC(C)C)n[nH]2)c(C)c1	3	.	.	.	.
CC(=O)NC(c1ccco1)c1ccc2cccnc2c1O (configuration not stated)	-6	-3	32*	.	-1
CCCc1c(C(=O)N/N=C/c2ccc(OCc3ccc(F)cc3)cc2)nnn1-c1nonc1N	0	.	.	.	.
